Calls of active or inactive are those of the source. The rule behind the calls is not given here.
Tests used:
KB = assay: Cytotoxicity against human KB cells; assay type: functional, cell-based
MCF7 [1] = assay: Cytotoxicity against doxorubicin-sensitive human MCF7 cells; assay type: functional, cell-based
HCT-116 [2] = assay: Cytotoxicity against human HCT116 cells; assay type: functional, cell-based
HCT-116 [3] = assay: Cell cycle arrest in human HCT116 cells assessed as accumulation at G2/M phase at 10 nM after 48 hrs by flow cytometry; assay type: functional
MCF7 [4] = assay: Cell cycle arrest in human MCF7 cells assessed as accumulation at G0/G1 phase at 10 nM after 48 hrs; assay type: functional, cell-based
HCT-116 [5] = assay: Cell cycle arrest in human HCT116 cells assessed as accumulation at S phase at 10 nM after 48 hrs by flow cytometry; assay type: functional
MCF7 [6] = assay: Cytotoxicity against doxorubicin-resistant human MCF7 cells; assay type: functional, cell-based
How it was run: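 Doxorubicin-resistant MCF-7 line derived by prolonged doxorubicin treatment of MCF-7 cells; cytotoxicity assay run per a previously published procedure.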

HCT-116 [7] = assay: Cell cycle arrest in human HCT116 cells assessed as accumulation at G0/G1 phase at 10 nM after 48 hrs by flow cytometry; assay type: functional
P388 = assay: Antitumor activity against mouse P388 cells implanted in CDF1 mouse assessed as reduction in body weight at 2.5 mg/kg, ip administered 1 day following implantation; assay type: functional, organism-based; design: dose 2.5 mg/kg
How it was run: (§1)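 10^6 P388 (or P388/F 11782) murine leukemia cells implanted i.v. into CDF1 mice on day zero; single i.p. dose (2.5 or 5 mg/kg) given the day after implantation. Mice weighed twice weekly during treatment, weekly thereafter. Antitumor activity judged by increase in lifespan: ILS (%) = T/C − 100, T/C = median survival treated/control × 100.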

Mus musculus = assay: Toxicity in mouse P388 cells implanted in CDF1 mouse assessed as induction of death at 5 mg/kg, ip administered 1 day following implantation; assay type: organism-based; design: dose 5 mg/kg, route intraperitoneal; details: in vivo, 24 h; how it was run: as §1

SMILES: COc1cc(OC)c2c(-c3ccc4c(c3)OCO4)c3c(c(OC)c2c1O)COC3=O [JUSTICINOL]
- IC50 (KB): 300 nM
- IC50 (MCF7 [1]): 360 nM

SMILES: CC(=O)O[C@@]12CO[C@@H]1C[C@H](O)[C@@]1(C)C(=O)[C@H](O)C3=C(C)[C@@H](OC(=O)[C@H](O)[C@@H](NC(=O)OC(C)(C)C)c4ccccc4)C[C@@](O)([C@@H](OC(=O)c4ccccc4)[C@H]21)C3(C)C [DOCETAXEL]
- IC50 (HCT-116 [2]): 4 nM
- IC50 (KB): 2 nM
- IC50 (MCF7 [1]): 20 nM

SMILES: COc1cc2c(O[C@H]3O[C@@H](C)[C@@H](O)[C@@H](O)[C@@H]3O)c3c(c(-c4ccc5c(c4)OCO5)c2cc1OC)C(=O)OC3 [PATENTIFLORIN B]
- IC50 (HCT-116 [2]): 250 nM
- IC50 (KB): 6 nM
- IC50 (MCF7 [1]): 300 nM

SMILES: COc1cc2c(O[C@@H]3O[C@H](C)[C@@H](O)[C@H](O)[C@H]3O)c3c(c(-c4ccc5c(c4)OCO5)c2cc1OC)C(=O)OC3 [PATENTIFLORIN A]
- Activity (HCT-116 [3]): 13.5%
- IC50 (HCT-116 [2]): 12 nM
- IC50 (KB): 4 nM
- Activity (MCF7 [4]): Active
- Activity (HCT-116 [5]): 43.4%
- IC50 (MCF7 [1]): 3 nM
- IC50 (MCF7 [6]): 40 nM
- Activity (HCT-116 [7]): 41.9%
- Activity (P388): inactive
- Activity (Mus musculus): Toxic

SMILES: COc1cc2c(O[C@@H]3O[C@H](CO[C@@H]4OC[C@H](OC(C)=O)[C@H](OC(C)=O)[C@H]4OC(C)=O)[C@H](OC(C)=O)[C@H](OC(C)=O)[C@H]3OC(C)=O)c3c(c(-c4ccc5c(c4)OCO5)c2cc1OC)C(=O)OC3
- IC50 (HCT-116 [2]): 260 nM
- IC50 (KB): 180 nM
- IC50 (MCF7 [1]): 80 nM
- IC50 (MCF7 [6]): 8000 nM

SMILES: COc1cc2c(O[C@@H]3O[C@H](C)[C@@H](OC(C)=O)[C@H](OC(C)=O)[C@H]3OC(C)=O)c3c(c(-c4ccc5c(c4)OCO5)c2cc1OC)C(=O)OC3
- IC50 (HCT-116 [2]): 16 nM
- IC50 (KB): 14 nM
- IC50 (MCF7 [1]): 2 nM
- IC50 (MCF7 [6]): 65 nM

SMILES: COc1cc2c(O[C@H]3O[C@@H](C)[C@@H](OC(C)=O)[C@@H](OC(C)=O)[C@@H]3OC(C)=O)c3c(c(-c4ccc5c(c4)OCO5)c2cc1OC)C(=O)OC3
- IC50 (HCT-116 [2]): 35 nM
- IC50 (KB): 20 nM
- IC50 (MCF7 [1]): 45 nM

SMILES: COc1cc2c(O[C@H]3O[C@@H](C)[C@@H](OC(C)=O)[C@@H](O)[C@@H]3O)c3c(c(-c4ccc5c(c4)OCO5)c2cc1OC)C(=O)OC3 [4'-O-ACETYLPATENTIFLORIN B]
- IC50 (HCT-116 [2]): 30 nM
- IC50 (KB): 24 nM
- IC50 (MCF7 [1]): 12 nM
- IC50 (MCF7 [6]): 100 nM

SMILES: COc1cc2c(O[C@@H]3O[C@H](CO[C@@H]4OC[C@H](O)[C@H](O)[C@H]4O)[C@H](OC(C)=O)[C@H](OC(C)=O)[C@H]3O)c3c(c(-c4ccc5c(c4)OCO5)c2cc1OC)C(=O)OC3 [4'-O-ACETYLMANANTHOSIDE B]
- IC50 (HCT-116 [2]): 1200 nM
- IC50 (KB): 500 nM
- IC50 (MCF7 [1]): 260 nM
- IC50 (MCF7 [6]): 2200 nM

SMILES: O=C(CC(CO)C(=O)c1ccc2c(c1)OCO2)c1ccc2c(c1)OCO2 (stereo not drawn) [JUSTIFLORINOL]
- IC50 (KB): > 10000 nM

From ChEMBL document CHEMBL1158763, “Cytotoxic arylnaphthalene lignans from a Vietnamese acanthaceae, Justicia patentiflora” (J Nat Prod, 2005)
